In PMC10548513 (Chemical Science, 2023):
Positions of bridges follow the written chain, without caps; N, C: chain ends. Non-standard residues stand in square brackets, D forms with d. Residues, ends and D or L forms follow the SMILES beside them. No end group written: not given here. R8 = C=CCCCCCC[C@@](C)(N)C(=O)O; S5 = C=CCCC[C@](C)(N)C(=O)O

How the values were obtained:
HeLa cells [1] = assay: Peptide cytotoxicity, WST-8; format: cell-based; details: 24 h; for Cytotoxicity at 10 µM: peptide 10 µM; for Cytotoxicity at 30 µM: peptide 30 µM
[2] = Relative hydrophobicity by UPLC retention time; format: physicochemical; details: comparison among stapled peptides st4-1–6 and st7-1–6 (Table S1)
HeLa cells [3] = assay: Luciferase reporter assay, transfection of pDNA with peptide/pDNA complexes; format: cell-based; details: N/P ratio 16, 24 h
How it was run: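 Peptide/pDNA complexes were made with luciferase-encoding (rLuc) pDNA at an N/P charge ratio (peptide cationic residues to pDNA phosphate) of 8 or 16. They were added to HeLa cells for 24 h. Transfection was read as luminescence, given as RLU normalized to blank; n = 3, mean ± standard deviation.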

Huh-7-Luc cells = assay: RNAi assay by luciferase assay, peptide/siRNA complexes; format: cell-based, human; details: peptide/Luc-siRNA complex, N/P ratio 16, 48 h, n = 5
How it was run: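 Complexes of peptide with firefly GL3 luciferase siRNA, or scrambled-sequence control siRNA, were prepared at N/P 8 or 16. They were added to Huh-7 cells stably expressing luciferase and incubated for 48 h. Silencing was measured as loss of luminescence; n = 5, mean ± standard deviation.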

Relative hydrophobicity from UPLC retention times [2] | Compound | Cytotoxicity at 10 µM (HeLa cells [1]) | Transfection efficiency of pDNA relative to st7-5 (HeLa cells [3]) | Reduction of the luminescence signal (gene silencing) with Luc-siRNA (Huh-7-Luc cells) [%] | Cytotoxicity at 30 µM (HeLa cells [1])
most hydrophobic | CC[C@H](C)[C@H](NC(=O)CN)C(=O)N[C@@H](CCCCN)C(=O)N[C@@H](CCCCN)C(=O)N[C@@H](Cc1ccccc1)C(=O)N[C@@H](CC(C)C)C(=O)N[C@@H](CCCCN)C(=O)N[C@]1(C)CCCCCCC=CCCC[C@@](C)(C(=O)N[C@@H](Cc2ccccc2)C(=O)N[C@@H](CCCCN)C(N)=O)NC(=O)[C@H](CCCCN)NC(=O)[C@H](C(C)C)NC(=O)[C@H](Cc2ccccc2)NC(=O)[C@H](CCCCN)NC(=O)[C@H](CCCCN)NC(=O)[C@H](C)NC1=O [st7-5] (H-GIKKFLK[R8]AKKFVK[S5]FK-NH2; staple 8-15) | did not show significant cytotoxicity |  |  | 
 | CC[C@H](C)[C@H](NC(=O)CN)C(=O)N[C@@H](CCCNC(=N)N)C(=O)N[C@@H](CCCNC(=N)N)C(=O)N[C@@H](Cc1ccccc1)C(=O)N[C@@H](CC(C)C)C(=O)N[C@@H](CCCNC(=N)N)C(=O)N[C@]1(C)CCCCCCC=CCCC[C@@](C)(C(=O)N[C@@H](Cc2ccccc2)C(=O)N[C@@H](CCCNC(=N)N)C(N)=O)NC(=O)[C@H](CCCNC(=N)N)NC(=O)[C@H](C(C)C)NC(=O)[C@H](Cc2ccccc2)NC(=O)[C@H](CCCNC(=N)N)NC(=O)[C@H](CCCNC(=N)N)NC(=O)[C@H](C)NC1=O [st7-5_R] (H-GIRRFLR[R8]ARRFVR[S5]FR-NH2; staple 8-15) | did not show significant cytotoxicity | about 100 times | ~70 | 
 | GIGKFLHSAKKFGKAFVGEIMNS-NH2 [Magainin 2, reference compound] |  |  |  | did not exhibit cytotoxicity
 | GIKKFLKSAKKFVKAFK-NH2 [Pep-1] |  |  |  | did not exhibit cytotoxicity
